The nature of data set [1]: melting temperature; fluorescence melt of hairpins on a sequencing array, two-state fit, raised by 9.35 °C to match UV melts. The following applies: sodium 0.088 M. In outline: (§1)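 Library hairpins on a sequenced MiSeq flow cell carried annealed Cy3 and quencher oligos, and their Cy3 fluorescence was imaged in 50 mM Na-HEPES pH 8.0 with 25 mM NaCl, in 2.5 °C steps up to 60 °C. Signals were normalised to Cy3 before quenching and to control constructs. Melting temperature and folding enthalpy were obtained from bootstrapped two-state fits, combined by inverse-variance weighting across four replicates, and the fitted temperatures were then raised by 9.35 °C to match UV melts.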

Data set [2] is described as follows: folding enthalpy; higher = less favourable; fluorescence melt of hairpins on a sequencing array, two-state fit. The following applies: sodium 0.088 M. In outline: as §1

Take GGTGTGGGAAACCATACC (((.(((....))).))): the Tm in data set [1] stood at 50.8 °C. The folding enthalpy in data set [2] was -33.5 kcal/mol.

For GTGTTAGCGAAAGCTCAC (((..(((....)))))), the Tm in data set [1] was determined as 44.2 °C. In data set [2], the folding enthalpy is -21.9 kcal/mol.

On to GCTGAAGAAATTCAGC ((((((....)))))), for which, in data set [1], the Tm is 54.5 °C. Also, in data set [2], the folding enthalpy is -37.6 kcal/mol.

Turning to GATCTTAACCAAGATC ((((((....)))))), the Tm in data set [1] was 42.9 °C. For the same sequence, the folding enthalpy in data set [2] was -33.7 kcal/mol.

On to GCTCACGCGAAAGCGAGC (((..(((....)))))), for which the Tm in data set [1] turned out to be 47.8 °C. Further, the folding enthalpy in data set [2] is -15.1 kcal/mol.

GTCACGGGAAACCACGAC (((..((....))..))): the Tm in data set [1] came out at 34.9 °C. Also, the folding enthalpy in data set [2] was -23.6 kcal/mol.

Take GATCTAAATTAGATC ((((((...)))))): the Tm in data set [1] stood at 37.8 °C. In addition, the folding enthalpy in data set [2] was -21.3 kcal/mol.

As for GTTGACGAAAGTCGAAAC ((((((....)))..))), the Tm in data set [1] came to 30.9 °C. In addition, the folding enthalpy in data set [2] is -12 kcal/mol.

Take GAGGGACGAAAGTCCTC (((.(((....)))))): the Tm in data set [1] is 48.9 °C. Also, the folding enthalpy in data set [2] was -11.8 kcal/mol.

Consider GTGTTTCGAAAGAACAC (((.(((....)))))), for which the Tm in data set [1] amounted to 46.9 °C. For the same sequence, the folding enthalpy in data set [2] is -32.3 kcal/mol.

Turning to GATCTCAAGCGAGATC ((((((....)))))), the Tm in data set [1] is 50.4 °C. In addition, the folding enthalpy in data set [2] is -37.6 kcal/mol.

On to GAGGTGGGAAACTACCTC (((((.(....).))))), for which the Tm in data set [1] stood at 49.7 °C. The folding enthalpy in data set [2] was -41.1 kcal/mol.

As to GTCGACGAAAGTCAGAC ((((((....))).))), the Tm in data set [1] was determined as 52.3 °C. Moreover, the folding enthalpy in data set [2] was -35.2 kcal/mol.

Take GATCTATCAATAGATC ((((((....)))))): in data set [1], the Tm was found to be 42.8 °C. For the same sequence, the folding enthalpy in data set [2] is -33.6 kcal/mol.

In the case of GATCCGATGGCGGATC ((((((....)))))), the Tm in data set [1] was 56.6 °C. The folding enthalpy in data set [2] was -42.8 kcal/mol.

With GATCGAAGCTCGATC ((((((...)))))), the Tm in data set [1] was found to be 49.9 °C. Moreover, in data set [2], the folding enthalpy was -36 kcal/mol.

For the sequence GATCTCCTATGAGATC ((((((....)))))), the Tm in data set [1] is 53.4 °C. Besides, the folding enthalpy in data set [2] was -39.2 kcal/mol.

On to GTGCACGGAAACGCACAC (((..((....))..))), for which, in data set [1], the Tm was determined as 38.5 °C. For the same sequence, the folding enthalpy in data set [2] is -19.9 kcal/mol.

Regarding GAGACCGAAAGGTGACTC ((((((....)))..))), the Tm in data set [1] worked out at 35.6 °C. In addition, the folding enthalpy in data set [2] is -13.8 kcal/mol.

Consider GATCTCCTGTGAGATC ((((((....)))))), for which the Tm in data set [1] is 52.5 °C. Also, the folding enthalpy in data set [2] was -45.7 kcal/mol.

Consider GGACACGAAAGTGATCC ((((((....))).))), for which, in data set [1], the Tm is 48.5 °C. Besides, the folding enthalpy in data set [2] was -21.7 kcal/mol.

As to GGGATAGGAAACTATCTC (.(((((....))))).), the Tm in data set [1] was found to be 39.8 °C. In addition, the folding enthalpy in data set [2] is -25.3 kcal/mol.

With GCGAAGAGTCGC ((((....)))), the Tm in data set [1] came out at 48.4 °C. Further, the folding enthalpy in data set [2] was -11.8 kcal/mol.

Regarding GCCGCCGAAAGGCACGGC ((((((....)))..))), the Tm in data set [1] was 62.6 °C. In data set [2], the folding enthalpy is -16.7 kcal/mol.

With GAGGGTGGAAACACCCCC (.(((((....))))).), the Tm in data set [1] amounted to 44.8 °C. The folding enthalpy in data set [2] is -10.7 kcal/mol.

As for GTAGCCGAAAGGCATTAC ((((((....)))..))), in data set [1], the Tm was 27 °C. Also, the folding enthalpy in data set [2] was -7.48 kcal/mol.

As for GCGTAGCGAAAGCACCGC (((..((....))..))), the Tm in data set [1] was found to be 47.8 °C. The folding enthalpy in data set [2] was -10.6 kcal/mol.

In the case of GTCCTCGAAAGAGTCGAC ((((((....)))..))), the Tm in data set [1] came out at 32.3 °C. Further, the folding enthalpy in data set [2] is -12.3 kcal/mol.

Regarding GCGTGTGACGC ((((...)))), in data set [1], the Tm amounted to 53.4 °C. Further, in data set [2], the folding enthalpy was -23.8 kcal/mol.

Turning to GATCATCAGGATGATC ((((((....)))))), the Tm in data set [1] came to 50.6 °C. Further, the folding enthalpy in data set [2] is -36 kcal/mol.

On to GCATGAGGAAACTCACGC ((.((((....)))).)), for which the Tm in data set [1] came to 41.3 °C. Further, in data set [2], the folding enthalpy is -28 kcal/mol.

Regarding TGAGGGAAACCTCA (((((....))))), the Tm in data set [1] is 42.2 °C. Moreover, the folding enthalpy in data set [2] is -20.9 kcal/mol.

As to GCCGTGCGAAAGCACCGC ((.((((....)))).)), the Tm in data set [1] worked out at 55.8 °C. Besides, the folding enthalpy in data set [2] is -16 kcal/mol.

For GGAAACGAAAGTTACTCC ((((((....)))..))), the Tm in data set [1] was 22.8 °C. The folding enthalpy in data set [2] was -10.2 kcal/mol.

As for GCTTGGCGAAAGCAAAGC ((((.((....)).)))), the Tm in data set [1] is 63.7 °C. For the same sequence, the folding enthalpy in data set [2] was -36.5 kcal/mol.

Turning to GATGACGGAAACGTCACC (.(((((....))))).), the Tm in data set [1] worked out at 40 °C. Moreover, in data set [2], the folding enthalpy was -14.6 kcal/mol.

In the case of GATCCACTGTTGGATC ((((((....)))))), in data set [1], the Tm was determined as 49.9 °C. In addition, in data set [2], the folding enthalpy is -30.4 kcal/mol.

As to GCATACGAAAGTACTTGC ((((((....)))..))), the Tm in data set [1] came to 30.8 °C. In addition, the folding enthalpy in data set [2] was -11.7 kcal/mol.

The record behind these values is the array DNA melting data of Ke et al. (doi:10.1101/2024.01.08.574731).
